Test results from ChEMBL document CHEMBL1140818, “Triazole derivatives as non-nucleoside inhibitors of HIV-1 reverse transcriptase--structure-activity relationships and crystallographic analysis” (Bioorg Med Chem Lett, 2008).

How the values were obtained:
[1] = test system: Human immunodeficiency virus 1; test: Antiviral activity against HIV1 in MT4 cells; type: functional, organism-based; details: Human immunodeficiency virus 1, MT4
Procedure, shortened: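 HIV-1 infectivity assay in MT-4 cells over 5 days, with virus-induced cell death as the read-out. EC50 is the mean of at least two independent experiments.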

[2] = Selectivity index, ratio of EC50 for MT4 cells to EC50 for HIV1; type: cell-based; details: human; for selectivity ratio: MT4 cells, read-out: Selectivity index; for Selectivity index: mt4
Procedure, shortened: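 Ratio of the cytotoxicity EC50 to the antiviral EC50, both from the 5-day MT-4 assay with virus-induced cell death as the antiviral read-out. Values are means of at least two independent experiments.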

[3] = Partition coefficient, log D of the compound; type: physicochemical; details: octanol/water

Compound | EC50 [1] [µM] | selectivity ratio [2] | Selectivity index [2] | logD [3]
Cc1nnc(SCc2ccccc2)n1Cc1ccccc1 | 23.5 | 2 |  | 
Clc1ccc(CSc2nnc(-c3ccsc3)n2Cc2ccccc2)cc1Cl | 4.7 | 1.2 |  | 
Clc1ccccc1CSc1nnc(-c2ccsc2)n1Cc1ccccc1 | 0.131 | 62 |  | 
Clc1cccc(CSc2nnc(-c3cccs3)n2Cc2ccccc2)c1Cl | 0.73 | 9.1 |  | 
c1ccc(Cn2c(SCc3ccncc3)nnc2-c2ccsc2)cc1 | 41.5 | 1 |  | 
c1ccc(CSc2nnc(Cc3cccs3)n2Cc2ccccc2)cc1 | > 100 |  | Not Active | 
Clc1ccc(Cl)c(CSc2nnc(-c3cccs3)n2Cc2ccccc2)c1 | 1 | 7.9 |  | 
c1ccc(Cn2c(SCc3ccccn3)nnc2-c2ccsc2)cc1 |  |  | Not Active | 
Clc1cccc(CSc2nnc(-c3ccsc3)n2Cc2ccccc2)c1Cl | 1.3 | 5 |  | 
Clc1ccc(CSc2nnc(-c3cccs3)n2Cc2ccccc2)cc1Cl | 2.4 | 3.1 |  | 
c1ccc(Cn2c(SCc3ccc4ccccc4c3)nnc2-c2ccsc2)cc1 | 0.58 | 11.1 |  | 
O=C1Nc2ccc(Cl)cc2C(C#CC2CC2)(C(F)(F)F)O1 (single isomer, unassigned) [EFAVIRENZ] |  | > 6000 |  | 
c1ccc(CSc2nnc(-c3ccco3)n2Cc2ccccc2)cc1 | 4.6 | 5.2 |  | 
c1ccc(CCSc2nnc(-c3cccs3)n2Cc2ccccc2)cc1 | 28.5 | ≤ 1 |  | 
Clc1cccc(CSc2nnc(-c3ccsc3)n2Cc2ccccc2)c1 | 1.6 | 6.3 |  | 
c1ccc(CCn2c(SCc3ccccc3)nnc2-c2cccs2)cc1 | > 100 |  | Not Active | 
Clc1ccc(Cl)c(CSc2nnc(-c3ccsc3)n2Cc2ccccc2)c1 | 8.95 | 1.6 |  | 
Clc1ccc(Cn2c(SCc3ccccc3)nnc2-c2cccs2)cc1Cl | > 100 |  | Not Active | 
Clc1ccc(CSc2nnc(-c3ccsc3)n2Cc2ccccc2)c(Cl)c1 | 3.3 | 2.9 |  | 
N#Cc1ccc(CSc2nnc(-c3cccs3)n2Cc2ccccc2)cc1 | 23.5 | < 1 |  | 
COc1ccc(CSc2nnc(-c3cccs3)n2Cc2ccccc2)cc1 | 3 | 3.8 |  | 
c1ccc(Cn2c(SCc3cccnc3)nnc2-c2ccsc2)cc1 | 23 | 2 |  | 
COc1ccc(Cn2c(SCc3ccccc3)nnc2-c2cccs2)cc1 | > 100 |  | Not Active | 
c1ccc(CCSc2nnc(-c3ccsc3)n2Cc2ccccc2)cc1 | > 100 |  | Not Active | 
Clc1ccc(CSc2nnc(-c3ccsc3)n2Cc2ccccc2)cc1 | 51.1 | ≤ 1 |  | 

Compound | EC50 [1] [µM] | selectivity ratio [2] | Selectivity index [2] | logD [3]
c1ccc(CSc2nnc(-c3ccsc3)n2Cc2ccccc2)cc1 | 9.2 | 2 |  | 
Clc1cccc(Cl)c1CSc1nnc(-c2ccsc2)n1Cc1ccccc1 | > 100 |  | Not Active | 
COc1ccc(CSc2nnc(-c3ccsc3)n2Cc2ccccc2)cc1 | 5.8 | 1 |  | 
c1ccc(Cn2c(SCc3ccccn3)nnc2-c2cccs2)cc1 | 8.3 | 5 |  | 
Cn1c(SCc2ccccc2)nnc1-c1cccs1 | > 100 |  | Not Active | 
N#Cc1ccc(CSc2nnc(-c3ccsc3)n2Cc2ccccc2)cc1 | > 100 |  | Not Active | 
Clc1ccc(CSc2nnc(-c3cccs3)n2Cc2ccccc2)c(Cl)c1 | 1.1 | 7.7 |  | 
CSc1nnc(-c2ccsc2)n1Cc1ccccc1 | > 100 |  | Not Active | 
CCCCCCSc1nnc(-c2ccsc2)n1Cc1ccccc1 | > 100 |  | Not Active | 
Clc1ccc(Cn2c(SCc3ccccc3)nnc2-c2cccs2)cc1 | > 100 |  |  | 
c1ccc(Cn2c(SCc3ccncc3)nnc2-c2cccs2)cc1 | 4.8 | 15 |  | 
CSc1nnc(-c2cccs2)n1Cc1ccccc1 | > 100 |  | Not Active | 
Clc1cccc(CSc2nnc(-c3cccs3)n2Cc2ccccc2)c1 | 1.7 | 5.3 |  | 
c1ccc(CSc2nnc(-c3cc4ccccc4s3)n2Cc2ccccc2)cc1 | > 100 |  | Not Active | 
c1ccc(CSc2nnc(-c3ccccc3)n2Cc2ccccc2)cc1 | 10.5 | 1.1 |  | 
CCCCCCSc1nnc(-c2cccs2)n1Cc1ccccc1 | > 100 |  | Not Active | 
c1ccc(CSc2nnc(-c3cccs3)n2Cc2ccccc2)cc1 | 3.7 | 8 |  | 3.5
Clc1cccc(Cl)c1CSc1nnc(-c2cccs2)n1Cc1ccccc1 | 3.45 | 1.7 |  | 
c1ccc(Cn2c(SCc3ccc4ccccc4c3)nnc2-c2cccs2)cc1 | 1.7 | 5.9 |  | 
Clc1ccccc1CSc1nnc(-c2cccs2)n1Cc1ccccc1 | 0.44 | 35.2 |  | 
Clc1ccc(CSc2nnc(-c3cccs3)n2Cc2ccccc2)cc1 | 2 | 5.7 |  | 
Clc1ccccc1-c1nnc(SCc2ccccc2)n1Cc1ccccc1 | 2.85 | 2.9 |  | 
c1ccc(CSc2nnc(-c3cccs3)n2-c2ccccc2)cc1 | > 100 |  | Not Active | 
c1ccc(Cn2c(SCc3cccnc3)nnc2-c2cccs2)cc1 | 8.3 | 6 |  | 
